ChEMBL document CHEMBL2010647, “N-Methylated sst2 Selective Somatostatin Cyclic Peptide Analogue as a Potent Candidate for Treating Neurogenic Inflammation” (ACS Med Chem Lett, 2011)
Calls of active or inactive are those of the source. The rule behind the calls is not given here.

Experiments:
[1] = molecular target: Somatostatin receptor type 4 (Homo sapiens, UniProt P31391); assay: Binding affinity to human sst4 by in vitro receptor autoradiography assay
[2] = molecular target: Somatostatin receptor type 2 (Rattus norvegicus) (UniProt P30680); assay: Inhibition of sst2 in rat trachea assessed as effect on EFS-induced CGRP release in stimulated and poststimulated tracheal fraction at 500 nM after 8 mins by radioimmunoassay technique relative to control; type: tissue-based; design: scale not given: the % may be the effect or the level left
Summary of the method: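 Whole tracheae from exsanguinated, deeply anaesthetised rats, two per 1.8 mL organ bath, equilibrated 60 min with oxygenated Krebs (pH 7.2, 37 °C, 1 mL/min perfusion). Three static 8 min fractions; EFS (40 V, 0.1 ms, 10 Hz, 120 s) in the second. Peptide (500 nM) added at the start of fractions 2 and 3. CGRP measured by RIA in 200 μL samples, normalised to wet tissue weight; n = 5.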

[3] = molecular target: Somatostatin receptor type 3 (Homo sapiens, UniProt P32745); assay: Binding affinity to human sst3 by in vitro receptor autoradiography assay
[4] = molecular target: Somatostatin receptor type 1 (Homo sapiens, UniProt P30872); assay: Binding affinity to human sst1 by in vitro receptor autoradiography assay
[5] = molecular target: Somatostatin receptor type 5 (Homo sapiens, UniProt P35346); assay: Binding affinity to human sst5 by in vitro receptor autoradiography assay
[6] = molecular target: Somatostatin receptor type 2 (Homo sapiens, UniProt P30874); assay: Binding affinity to human sst2 by in vitro receptor autoradiography assay
Rattus norvegicus = assay: Antiinflammatory activity in rat assessed as inhibition of mustard oil-evoked acute neurogenic plasma protein extravasation in paw skin at 100 ug/kg, ip […] administered 10 mins before induction of inflammation; type: functional
Summary of the method: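 Rats received peptide 100 μg/kg ip 10 min before inflammation was induced with 1% mustard oil on dorsal paw skin; solvent-only controls run alongside. Read-out: Evans blue accumulated per g wet skin, given as mean + SEM, n = 6–10. Tested in blocks of 14–15 rats per day over 6 days, with treatments randomized. Mann–Whitney U test vs solvent.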

Chain of Somatostatin receptor type 4 (P31391 whole entry): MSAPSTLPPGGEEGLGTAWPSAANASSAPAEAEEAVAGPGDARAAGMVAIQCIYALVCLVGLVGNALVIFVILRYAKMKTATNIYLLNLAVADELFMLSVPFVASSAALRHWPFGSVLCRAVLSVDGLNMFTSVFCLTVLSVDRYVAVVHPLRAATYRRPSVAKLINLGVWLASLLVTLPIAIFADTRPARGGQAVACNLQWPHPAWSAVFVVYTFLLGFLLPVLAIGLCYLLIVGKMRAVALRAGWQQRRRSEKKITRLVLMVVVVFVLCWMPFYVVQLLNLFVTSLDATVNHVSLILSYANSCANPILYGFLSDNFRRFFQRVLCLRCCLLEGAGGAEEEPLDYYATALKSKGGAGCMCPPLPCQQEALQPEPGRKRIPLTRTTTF
Chain of Somatostatin receptor type 1 (P30872 whole entry): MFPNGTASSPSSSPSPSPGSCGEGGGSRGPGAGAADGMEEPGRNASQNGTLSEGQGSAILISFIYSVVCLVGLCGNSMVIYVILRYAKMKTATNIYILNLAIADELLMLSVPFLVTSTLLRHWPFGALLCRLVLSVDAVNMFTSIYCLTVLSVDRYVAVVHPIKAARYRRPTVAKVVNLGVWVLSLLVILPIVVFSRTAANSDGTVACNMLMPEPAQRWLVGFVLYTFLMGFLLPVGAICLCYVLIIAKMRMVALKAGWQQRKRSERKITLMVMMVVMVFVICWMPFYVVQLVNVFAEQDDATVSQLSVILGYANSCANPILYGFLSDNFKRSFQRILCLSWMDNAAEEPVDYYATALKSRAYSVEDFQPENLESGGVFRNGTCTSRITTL
Chain of Somatostatin receptor type 2 (P30874 whole entry): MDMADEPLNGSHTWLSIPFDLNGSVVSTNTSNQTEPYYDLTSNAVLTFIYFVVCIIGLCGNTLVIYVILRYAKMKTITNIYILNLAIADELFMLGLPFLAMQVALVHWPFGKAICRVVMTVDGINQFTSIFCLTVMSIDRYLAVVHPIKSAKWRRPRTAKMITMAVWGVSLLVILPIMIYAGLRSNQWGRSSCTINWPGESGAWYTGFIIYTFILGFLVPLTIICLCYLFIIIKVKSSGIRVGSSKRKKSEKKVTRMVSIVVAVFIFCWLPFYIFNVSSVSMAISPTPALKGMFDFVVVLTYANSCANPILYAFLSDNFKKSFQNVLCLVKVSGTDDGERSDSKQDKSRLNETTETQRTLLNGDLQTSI
Chain of Somatostatin receptor type 5 (P35346 whole entry): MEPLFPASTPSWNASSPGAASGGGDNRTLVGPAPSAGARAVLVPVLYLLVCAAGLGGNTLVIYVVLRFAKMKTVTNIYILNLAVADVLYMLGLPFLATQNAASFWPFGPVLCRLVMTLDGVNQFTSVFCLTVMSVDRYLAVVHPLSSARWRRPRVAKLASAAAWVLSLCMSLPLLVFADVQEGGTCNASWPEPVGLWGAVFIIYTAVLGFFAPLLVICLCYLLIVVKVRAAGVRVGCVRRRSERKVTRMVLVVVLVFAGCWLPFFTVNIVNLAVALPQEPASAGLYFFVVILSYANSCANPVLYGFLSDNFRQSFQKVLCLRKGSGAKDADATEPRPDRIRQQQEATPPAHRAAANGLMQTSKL
Chain of Somatostatin receptor type 3 (P32745 whole entry): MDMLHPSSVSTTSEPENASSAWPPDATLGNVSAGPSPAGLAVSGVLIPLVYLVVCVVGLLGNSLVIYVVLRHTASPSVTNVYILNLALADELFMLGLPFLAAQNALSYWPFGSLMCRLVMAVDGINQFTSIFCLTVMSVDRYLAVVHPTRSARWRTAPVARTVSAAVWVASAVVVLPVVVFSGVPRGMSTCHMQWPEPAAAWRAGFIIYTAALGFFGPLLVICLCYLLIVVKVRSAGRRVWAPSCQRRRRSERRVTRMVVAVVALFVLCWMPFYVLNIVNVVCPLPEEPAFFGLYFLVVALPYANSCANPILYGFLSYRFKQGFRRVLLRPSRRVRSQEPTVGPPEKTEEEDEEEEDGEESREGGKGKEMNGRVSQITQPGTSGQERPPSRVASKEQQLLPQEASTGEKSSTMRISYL
Chain of Somatostatin receptor type 2 (Rattus norvegicus) (P30680 whole entry, the tested form may be a part): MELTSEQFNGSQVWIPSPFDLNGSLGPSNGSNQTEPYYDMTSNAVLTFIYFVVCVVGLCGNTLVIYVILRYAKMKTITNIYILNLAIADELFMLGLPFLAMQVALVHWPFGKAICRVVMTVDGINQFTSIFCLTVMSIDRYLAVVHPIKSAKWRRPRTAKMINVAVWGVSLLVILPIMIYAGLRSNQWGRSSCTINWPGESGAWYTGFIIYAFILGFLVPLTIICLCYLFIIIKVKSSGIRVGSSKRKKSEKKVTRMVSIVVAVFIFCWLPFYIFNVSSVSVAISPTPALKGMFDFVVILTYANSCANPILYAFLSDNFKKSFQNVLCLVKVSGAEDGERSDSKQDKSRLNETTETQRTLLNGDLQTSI

Row | Compound | IC50 [1] | Activity [2] | IC50 [3] | IC50 [4] | IC50 [5] | IC50 [6] | inhibition (Rattus norvegicus) | inhibition in vivo at 0.1 mg/kg (Rattus norvegicus)
1 | CC(C)[C@@H]1NC(=O)[C@H](CCCCN)NC(=O)[C@@H](Cc2c[nH]c3ccccc23)N(C)C(=O)[C@H](Cc2ccc(O)cc2)NC(=O)[C@H](C)N(C)C(=O)[C@H](Cc2ccccc2)N(C)C1=O | > 1000 nM | 268% | 82 nM | > 1000 nM | 76 nM | 45 nM | – | –
2 | CC(C)[C@@H]1NC(=O)[C@H](CCCCN)NC(=O)[C@@H](Cc2c[nH]c3ccccc23)N(C)C(=O)[C@H](Cc2ccc(O)cc2)NC(=O)[C@H](C)N(C)C(=O)[C@H](Cc2ccccc2)NC1=O | > 1000 nM | 360% | 205 nM | > 1000 nM | 126 nM | 5.5 nM | – | –
3 | CC(C)[C@@H]1NC(=O)[C@H](CCCCN)N(C)C(=O)[C@@H](Cc2c[nH]c3ccccc23)N(C)C(=O)[C@H](Cc2ccc(O)cc2)NC(=O)[C@H](C)N(C)C(=O)[C@H](Cc2ccccc2)NC1=O | > 1000 nM | 153% | 172 nM | > 1000 nM | 196 nM | 3.1 nM | inactive | –
4 | CC(C)[C@@H]1NC(=O)[C@H](CCCCN)N(C)C(=O)[C@@H](Cc2c[nH]c3ccccc23)NC(=O)[C@H](Cc2ccc(O)cc2)NC(=O)[C@H](C)N(C)C(=O)[C@H](Cc2ccccc2)NC1=O | > 1000 nM | 182% | 308 nM | > 1000 nM | 247 nM | 4.2 nM | inactive | –
5 | CC(C)[C@@H]1NC(=O)[C@H](CCCCN)N(C)C(=O)[C@@H](Cc2c[nH]c3ccccc23)N(C)C(=O)[C@H](Cc2ccc(O)cc2)NC(=O)[C@H](C)N(C)C(=O)[C@H](Cc2ccccc2)N(C)C1=O | > 1000 nM | 100% | 200 nM | > 1000 nM | 263 nM | 44 nM | – | 40%

More lines, main results first:

Row | IC50 [1] | Activity [2] | IC50 [3] | IC50 [4] | IC50 [5] | IC50 [6] | Compound | inhibition (Rattus norvegicus) | inhibition in vivo at 0.1 mg/kg (Rattus norvegicus)
6 | > 1000 nM | 355% | 98 nM | > 1000 nM | 53 nM | 4.4 nM | CC(C)[C@@H]1NC(=O)[C@H](CCCCN)NC(=O)[C@@H](Cc2c[nH]c3ccccc23)NC(=O)[C@H](Cc2ccc(O)cc2)NC(=O)[C@H](C)N(C)C(=O)[C@H](Cc2ccccc2)N(C)C1=O | – | –
7 | 373 nM | 343% | 175 nM | > 1000 nM | 137 nM | 4.1 nM | CC(C)[C@@H]1NC(=O)[C@H](CCCCN)N(C)C(=O)[C@@H](Cc2c[nH]c3ccccc23)NC(=O)[C@H](Cc2ccc(O)cc2)NC(=O)[C@H](C)N(C)C(=O)[C@H](Cc2ccccc2)N(C)C1=O | – | –
8 | – | 294% | 105 nM | > 1000 nM | 81 nM | – | CC(C)[C@@H]1NC(=O)[C@H](CCCCN)NC(=O)[C@@H](Cc2c[nH]c3ccccc23)NC(=O)[C@H](Cc2ccc(O)cc2)NC(=O)[C@H](C)N(C)C(=O)[C@H](Cc2ccccc2)NC1=O [SEGLITIDE] | – | –
